As usually defined, the ED50 is the midpoint of the dose-response relation. What is called TD50 is the dose at which the toxic effect under study appears in half of the subjects.

The source made the active and inactive calls. The calls are words filed in the database; no cut-off is given here.

Data set [1] in a line: Time of peak effect (TPE) for activity. The format is ADME. Details: unit not given here. In a few lines:
(§1)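 Phase II quantitation, drug given ip. ED50 in the MES or scMet test was taken at the time of peak effect, with the peak time set in MES for some compounds and in scMet for others. Rotorod TD50 was taken at the time of peak neurologic deficit. Values are in mg/kg with 95% confidence limits. Protective index is TD50/ED50.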

The nature of data set [2]: Time of peak effect (TPE) for toxicity. Further details: unit not given here. A digest of the protocol:
as §1

Data set [3] can be described thus: Protective index which is the ratio of TD50 to ED50 of against subcutaneous pentylenetetrazole test. It counts as functional. A digest of the protocol:
as §1

Data set [4] deals with Gallus gallus. In words: Compound was evaluated for effective dose by maximal electroshock test after intraperitoneal administration of the compound. The note with it: ip. The format is functional. In a few lines:
as §1
Background: The maximal electroshock test induces tonic seizures with an electrical stimulus.

The nature of data set [5]: Protective index which is the ratio of TD50 to ED50 of in maximal electroshock test. It counts as functional. In a few lines: as §1
The test system of data set [6] is Gallus gallus. Nature of the data set: Toxicity test (number of animals exhibiting toxicity / number of animals tested) done at a dose 100 mg/kg against young chicks after 4 hr; 4/4. The format is organism-based. Further details: dose 100 mg/kg. The note with it: chicken, in vivo.
Data set [7] deals with Gallus gallus. Nature of the data set: Toxicity test (number of animals exhibiting toxicity / number of animals tested) done at a dose 100 mg/kg against young chicks after 30 min; 8/8. Further details: dose 100 mg/kg. The format is organism-based. The note with it: chicken, in vivo, 0.5 h.
The test system of data set [8] is Gallus gallus. Nature of the data set: Anticonvulsant activity by maximal electroshock test at a dose of 100 mg/kg against young chicks after 30 min; 2/3. It counts as functional.
The test system of data set [9] is Gallus gallus. Nature of the data set: Anticonvulsant activity by subcutaneous pentylenetetrazole test at a dose of 100 mg/kg against young chicks after 30 min; 0/0. It counts as functional.
In data set [10] the test system is Gallus gallus. In words: Anticonvulsant activity by subcutaneous pentylenetetrazole test at a dose of 100 mg/kg against young chicks after 30 min; 1/1. The format is functional.
For data set [11], the system named is Gallus gallus. Nature of the data set: Anticonvulsant activity by subcutaneous pentylenetetrazole test at a dose of 30 mg/kg against young chicks after 30 min; 1/1. It counts as functional.
Data set [12] deals with Gallus gallus. In words: Anticonvulsant activity by subcutaneous pentylenetetrazole test at a dose of 30 mg/kg against young chicks after 4 hr; 1/1. It counts as functional.
Data set [13] relates to Gallus gallus. Nature of the data set: Anticonvulsant activity by maximal electroshock test at a dose of 30 mg/kg against young chicks after 30 min; 1/1. It counts as functional.
Data set [14] deals with Gallus gallus. In words: Anticonvulsant activity by maximal electroshock test at a dose of 300 mg/kg against young chicks after 30 min; 1/1. The format is functional.
Data set [15] concerns Gallus gallus. Nature of the data set: Anticonvulsant activity by subcutaneous pentylenetetrazole test at a dose of 300 mg/kg against young chicks after 30 min; 0/0. It counts as functional.
The nature of data set [16]: Compound was evaluated for toxic dose at peak neurologic deficit after intraperitoneal administration of the compound. It counts as ADME, organism-based, Gallus gallus. The following applies: chicken, in vivo, ip. A digest of the protocol:
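Mice received compound dissolved or suspended in 30% polyethylene glycol 400 by intraperitoneal injection. Neurological toxicity was scored as failure on the rotorod test. Testing was run through the NINCDS Antiepileptic Drug Development Program.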

Data set [17] has as its system Gallus gallus. Nature of the data set: Compound was evaluated for effective dose by subcutaneous pentylenetetrazole test after intraperitoneal administration of the compound; Not Effective. The format is functional, organism-based. In a few lines: as §1
For data set [18], the system named is Gallus gallus. In words: Anticonvulsant activity by maximal electroshock test at a dose of 100 mg/kg against young chicks after 30 min; 1/3. It counts as functional.
Data set [19] relates to Gallus gallus. Nature of the data set: Toxicity test (number of animals exhibiting toxicity / number of animals tested) done at a dose 100 mg/kg against young chicks after 4 hr; […]. It counts as organism-based. Further details: dose 100 mg/kg. The following applies: chicken, in vivo.
Data set [20] deals with Gallus gallus. In words: Anticonvulsant activity by subcutaneous pentylenetetrazole test at a dose of 300 mg/kg against young chicks after 30 min; 1/1. The format is functional.
The test system of data set [21] is Gallus gallus. In words: Toxicity test (number of animals exhibiting toxicity / number of animals tested) at a dose of 30 mg/kg after 0.25 hr; 0/8. It counts as organism-based. Details: dose 30 mg/kg. The note with it: chicken, in vivo.
Data set [22] deals with Gallus gallus. Nature of the data set: Toxicity test (number of animals exhibiting toxicity / number of animals tested) at a dose of 30 mg/kg after 6 h; 8/8. Details: dose 30 mg/kg. The following applies: chicken, in vivo. It counts as organism-based.
For data set [23], the system named is Gallus gallus. In words: Subcutaneous pentylenetetrazole test (ScMet) (number of animals protected / number of animals tested) at a dose of 30 mg/kg after 0.25 hr; 4/8. The format is functional.
The subject of data set [24] is Gallus gallus. Nature of the data set: Toxicity test (number of animals exhibiting toxicity / number of animals tested) at a dose of 30 mg/kg after 0.50 hr; 0/8. The format is organism-based. Details: dose 30 mg/kg. The note with it: chicken, in vivo, 0.5 h.
Data set [25] relates to Gallus gallus. In words: Subcutaneous pentylenetetrazole test (ScMet) (number of animals protected / number of animals tested) at a dose of 30 mg/kg after 1 hr; 8/8. The format is functional.
Data set [26] concerns Gallus gallus. Nature of the data set: Toxicity test (number of animals exhibiting toxicity / number of animals tested) at a dose of 30 mg/kg after 1 hr; 1/8. The format is organism-based. Further details: dose 30 mg/kg. The following applies: chicken, in vivo.
In data set [27] the test system is Gallus gallus. In words: Subcutaneous pentylenetetrazole test (ScMet) (number of animals protected / number of animals tested) at a dose of 30 mg/kg after 2 hr; 8/8. The format is functional.
Data set [28] relates to Gallus gallus. In words: Subcutaneous pentylenetetrazole test (ScMet) (number of animals protected / number of animals tested) at a dose of 30 mg/kg after 0.50 hr; 4/8. The format is functional.
Data set [29] concerns Gallus gallus. Nature of the data set: Toxicity test (number of animals exhibiting toxicity / number of animals tested) at a dose of 50 mg/kg after 1 hr; 7/8. The note with it: chicken, in vivo. The format is organism-based. Further details: dose 50 mg/kg.
In data set [30] the test system is Gallus gallus. In words: Toxicity test (number of animals exhibiting toxicity / number of animals tested) at a dose of 30 mg/kg after 4 hr; 8/8. The format is organism-based. Details: dose 30 mg/kg. The note with it: chicken, in vivo.
Data set [31] deals with Gallus gallus. In words: Toxicity test (number of animals exhibiting toxicity / number of animals tested) at a dose of 50 mg/kg after 2 hr; 6/8. It counts as organism-based. Details: dose 50 mg/kg. The note with it: chicken, in vivo.
Data set [32] has as its system Gallus gallus. In words: Toxicity test (number of animals exhibiting toxicity / number of animals tested) at a dose of 30 mg/kg after 2 hr; 8/8. Further details: dose 30 mg/kg. The following applies: chicken, in vivo. It counts as organism-based.
Data set [33] concerns Gallus gallus. In words: Toxicity test (number of animals exhibiting toxicity / number of animals tested) at a dose of 50 mg/kg after 0.50 hr; 4/8. It counts as organism-based. Details: dose 50 mg/kg. The note with it: chicken, in vivo, 0.5 h.

Take `CCC1(c2ccccc2)C(=O)NC(=O)NC1=O` [PHENOBARBITAL]: the results for the TPE in data set [1] and in [2] were 1 and 0.5, respectively.

As for `O=C1c2cccc3cccc(c23)C(=O)N1[O-].[Na+]`, in data set [3], the PI turned out to be 0.84. In addition, the TPE in data set [1] amounted to 0.25; in data set [2], 4.

Compound `O=C1c2ccccc2C(=O)N1O` displayed an ED50 in the data set with Gallus gallus [4] of 95.4 mg/kg. Further, in [5], the PI amounted to 0.99. In addition, the “No. of animals protected/animals tested” value in the data set on Gallus gallus [6] was 4; in the data set on Gallus gallus [7], 8; with Gallus gallus [8], 2; in the data set on Gallus gallus [9], 0. Moreover, the TPE in data set [1] and in data set [2] was 0.25 each time.

On to `C=C(CON1C(=O)c2ccccc2C1=O)C(=O)OC`, for which the PI in [3] turned out to be 0.72. Moreover, the “No. of animals protected/animals tested” value in the data set with Gallus gallus [6] is listed as 4; in the data set on Gallus gallus [10] it was 1; with Gallus gallus [11], 1; with Gallus gallus [12], 1; in the data set on Gallus gallus [13], 1; in the data set with Gallus gallus [14], 1. The “No. of animals protected/animals tested” value in the data set on Gallus gallus [15] worked out at 0. In addition, the values for the TPE in data set [1] and in data set [2] were 1 and 4, respectively.

On to `O=C1CC2(CCCC2)C(=O)N1OCc1ccccc1`, for which the PI in data set [5] was 4.5. Moreover, in data set [16], the TD50 was over 500 mg/kg. Further, the results for the TPE in [1] and in data set [2] were 0.25 and 4, respectively.

Consider `NC(=O)N1c2ccccc2C=Cc2ccccc21` [CARBAMAZEPINE], for which the ED50 entry in the data set on Gallus gallus [17] is “inactive”. Moreover, the TPE in [1] and in data set [2] was 0.25 throughout.

For the compound `O=C1NC(=O)C(c2ccccc2)(c2ccccc2)N1` [PHENYTOIN], in the data set on Gallus gallus [17], the ED50 entry was “inactive”. The TPE in data set [1] and in data set [2] was 2 in each case.

As to `CCC1(C)CC(=O)NC1=O` (stereo not given) [ETHOSUXIMIDE], the TPE in [1] and in data set [2] was 0.5 each time.

`CCOC(=O)ON1C(=O)CCC1=O`: the “No. of animals protected/animals tested” value was found to be 1 in the data set on Gallus gallus [18], 4 in the data set with Gallus gallus [19] and 1 in the data set on Gallus gallus [20].

Consider `CCCC(CCC)C(=O)O` [VALPROIC ACID], for which the results for the PI in data set [3] and in [5] were 2.87 and 1.57, respectively. The TPE in data set [1] and in data set [2] was 0.25 throughout.

For the compound `C=C(CON1C(=O)CCC1=O)C(=O)OC`, the “No. of animals protected/animals tested” value worked out at 0 with Gallus gallus [21]; 8 in the data set with Gallus gallus [22]; 4 in the data set with Gallus gallus [23]; 0 in the data set with Gallus gallus [24]; 8 in the data set on Gallus gallus [25]; 1 with Gallus gallus [26]. In addition, the “No. of animals protected/animals tested” value was 8 with Gallus gallus [27]; 4 with Gallus gallus [28]; 7 in the data set on Gallus gallus [29]; 8 with Gallus gallus [30]; 6 in the data set on Gallus gallus [31]; 8 with Gallus gallus [32]. Further, the “No. of animals protected/animals tested” value with Gallus gallus [33] was 4.
